The values below come from ChEMBL document CHEMBL4725346, “Syntheses and Evaluation of New Bisacridine Derivatives for Dual Binding of G-Quadruplex and i-Motif in Regulating Oncogene c-myc Expression” (J Med Chem, 2020).

The subject of data set [1] is Quadruplex DNA. Nature of the data set: Binding affinity to c-myc mutated promoter G-quadruplex/i-motif (unknown origin) expressed in human SiHa cells assessed as reduction in c-myc transcription by measuring decrease in ratio of renilla/firefly luciferase activity at 0.025 to 0.1 uM after 48 hrs by dual-luciferase reporter assay. In kind it is cell-based. The following applies: dose microM 0.025-0.1, time 48.0 hrs. In a few lines: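 SiHa cells transfected with 200 ng psiCHECK2 plasmid carrying wild-type, mutant or deleted c-myc promoter. Compounds added 8 h after transfection, then incubated 48 h at 37 °C. Cells washed with ice-cold PBS; Renilla/firefly activity ratio read by dual-luciferase assay.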

Data set [2] can be described thus: Stabilization of 5'-FAM/3'-TAMRA labeled c-myc promoter i-motif DNA FPy33T (unknown origin) assessed as change in melting temperature at 1 uM by FRET assay (reference value: 53.2 degreeC). In a few lines:
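FRET melting of dual FAM/TAMRA-labelled FPy33T annealed in 1× BPES (30 mM potassium phosphate, 1 mM EDTA, 100 mM KCl), pH 5.5. Final 0.2 µM DNA with or without ligand. Excitation 470 nm, emission 530 nm, read every 1 °C over 37–99 °C. ΔTm taken against DNA alone.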

The next data set addresses dsDNA. Nature of the data set: Binding affinity to 5'-biotin labeled duplex DNA (unknown origin) by surface plasmon resonance method. It counts as nucleic-acid assay. In a few lines: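 SPR: 5'-biotin DNA diluted to 1 μM and captured (1000 RU) on a sensor chip, with a blank cell as reference. Running buffers: Py33 in 20 mM MES pH 5.8, 100 mM KCl, 0.05% Tween-20; Pu27 and duplex in 50 mM Tris-HCl pH 7.4, 100 mM KCl. Six ligand concentrations serially diluted from DMSO stock. Association 260 s, dissociation 300 s at 25 °C; NaOH regeneration; blank sensorgrams subtracted.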
Background: Surface plasmon resonance follows binding to a sensor surface in real time, without labels.

The next data set deals with HCT-116. Nature of the data set: Antiproliferative activity against human HCT-116 cells after 48 hrs by MTT assay. In kind it is functional, cell-based. The following applies: HCT-116, 48 h. The method, boiled down: (§1)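 Cells seeded at 5.0×10^3 per well, pre-incubated 12 h at 37 °C, 5% CO2, then exposed to compounds for 48 h; DMSO-only control. MTT (2.5 mg/mL) added for 4 h, formazan dissolved in DMSO, absorbance at 570 nm. Each dose tested in triplicate; IC50 from percentage survival relative to negative control.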
On the technique in general: Tetrazolium dyes change colour on reduction, which living cells bring about.

The subject of the next data set is A549. Nature of the data set: Antiproliferative activity against human A549 cells after 48 hrs by MTT assay. In kind it is functional, cell-based. The following applies: A549, 48 h. In a few lines: as §1
Data set [3] in a line: Toxicity in BALB/c nude mouse xenografted with human SiHa cells assessed as effect on liver weight at 15 mg/kg, ip administered once per 2 days for 18 days. It counts as organism-based. The following applies: in vivo, 432 h, time 18 day. The method, boiled down:
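SiHa tumour fragments passaged from donor mice implanted in the underarm of female BALB/c nude mice (six per group). Compound given at 15 mg/kg ip once every two days for 18 days, with saline and cisplatin 0.2 mg/kg control groups. Body weight recorded every two days; at day 18 mice were sacrificed and organs weighed.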

For data set [4], the system named is Raji. Nature of the data set: Antiproliferative activity against human Raji cells after 48 hrs by MTT assay. It counts as functional, cell-based.
Data set [5] in a line: Stabilization of c-myc promoter i-motif DNA Py33 (unknown origin) assessed as effect on melting temperature at 5 uM by CD spectroscopy. In a few lines: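 CD melting: Py33 at 1 µM in 1× BPES pH 6.4, with or without ligand. Annealed at 95 °C for 5 min, slowly cooled, then heated at 1 °C/min while monitoring 260 nm. Tm obtained by curve fitting.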
For data set [6], the system named is Raji. In words: Induction of cell cycle arrest in human Raji cells assessed as accumulation of cells at G2/M phase at 0.15 to 0.6 uM after 24 hrs by propidium iodide staining based flow cytometry. In kind it is functional. The following applies: dose microM 0.15-0.6, time 24.0 hrs.
In data set [7] the test system is SiHa. In words: Induction of cell cycle arrest in human SiHa cells assessed as accumulation of cells at S phase at 0.60 uM after 24 hrs by propidium iodide staining based flow cytometry (reference value: 17.74%). In kind it is functional. The following applies: dose 0.6 µM.
Data set [8] deals with SiHa. Nature of the data set: Induction of apoptosis in human SiHa cells assessed as early apoptotic cells at 0.6 uM after 24 hrs by annexin V/FITC-propidium iodide staining-based flow cytometric method ( Rvb = 0.3%). It counts as functional. (In general: In flow cytometry, cells or beads pass a laser one at a time.)
For data set [9], the system named is Quadruplex DNA. In words: Binding affinity to c-myc promoter G-quadruplex/i-motif in human SiHa cells assessed as reduction in c-myc expression at 2.5 uM incubated for 24 hrs by Western blot analysis. In kind it is cell-based. Set-up: scale not given: the % may be the effect or the level left. In a few lines: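 SiHa cells treated 24 h at 0, 0.625, 1.25 and 2.5 μM, then lysed in buffer with 1 mM PMSF. Protein measured by BCA, equal loads run on 8% gel and blotted to PVDF. Probed with anti-c-MYC and anti-β-actin (loading control), HRP anti-rabbit secondary, chemiluminescence read-out.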

Data set [10] deals with SiHa. Nature of the data set: Effect on stability of c-myc RNA in human SiHa cells at 2.5 uM in presence of actinomycin D by RT-PCR method. It counts as functional, cell-based. The method, boiled down:
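SiHa cells seeded at 2×10^5 per well, grown 24 h, then treated with 5 µg/mL actinomycin D plus 2.5 µM compound. Total RNA extracted at the indicated time points for RT-PCR.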

Activity calls are given as the source filed them. The calls are words filed in the database; no cut-off is given here. A value given as a limit tells only on which side of the number the result lay.

Broadly, the ΔTm is the change in melting temperature against a reference sample. What is called Kd is the equilibrium constant for the complex coming apart. As usually defined, the IC50 is the concentration that gives 50% inhibition. For `Cc1ccc2nc3ccc(C)cc3c(NCCCNCCNCCCNc3c4cc(C)ccc4nc4ccc(C)cc34)c2c1`, the outcome with Quadruplex DNA [1] and in the data set with SiHa [10] was inactive. In [2], the ΔTm came out at 11 °C. In addition, binding at dsDNA was characterised by a dissociation constant (Kd) of 18500 nM. For the same compound, the IC50 in the data set with HCT-116 was 150 nM; in the data set with A549, 180 nM. Further, the Activity result in data set [3] is “Non-Toxic”; with SiHa [7], 13.58%; in the data set with SiHa [8] it was 18.1%; with Quadruplex DNA [9], less than 73.9%. In addition, the result (in the data set with Raji [4]; in data set [5]; in the data set on Raji [6]) was Active.
